Results published in ChEMBL document CHEMBL1149069, “SB-202742, a novel beta-lactamase inhibitor isolated from Spondias mombin” (J Nat Prod, 1994).
Values after ≈ are worked out from the molar mass of the structure shown. Active and inactive are the calls of the source. The calls are words filed in the database; no cut-off is given here.

Key:
Staphylococcus aureus [1] = experiment: Antimicrobial activity against Staphylococcus aureus Smith by microtiter method; format: functional
Method in brief: (§1)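 Broth microdilution MIC in Oxoid nutrient broth No. 2. Inoculum was a 1/500 dilution of an overnight broth culture, and plates were incubated overnight at 37°.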

Staphylococcus aureus [2] = experiment: Antimicrobial activity against Staphylococcus aureus Russell by microtiter method; format: functional; method in brief: as §1
Beta-lactamase [3] = molecular target: Beta-lactamase (Enterobacter cloacae, UniProt P05364); experiment: Inhibition of Enterobacter cloacae P99 beta-lactamase assessed as inhibition of nitrocefin hydrolysis pre-incubated for 5 mins by microtiter plate assay
Chain of Beta-lactamase (Enterobacter cloacae, UniProt P05364) (P05364 whole entry): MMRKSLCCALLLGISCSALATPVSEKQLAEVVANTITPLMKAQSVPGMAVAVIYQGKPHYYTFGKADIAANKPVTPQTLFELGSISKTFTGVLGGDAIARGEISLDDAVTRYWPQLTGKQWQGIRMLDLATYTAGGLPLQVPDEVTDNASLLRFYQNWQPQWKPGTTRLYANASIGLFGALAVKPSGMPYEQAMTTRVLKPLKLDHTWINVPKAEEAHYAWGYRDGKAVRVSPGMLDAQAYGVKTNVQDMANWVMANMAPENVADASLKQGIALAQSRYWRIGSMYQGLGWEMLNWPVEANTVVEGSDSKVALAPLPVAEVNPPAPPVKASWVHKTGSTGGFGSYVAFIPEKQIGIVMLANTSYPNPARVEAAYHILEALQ

[4] = Inhibition of Escherichia coli K-12 beta-lactamase OXA1 assessed as inhibition of nitrocefin hydrolysis pre-incubated for 5 mins by microtiter plate assay
Escherichia coli = experiment: Antimicrobial activity against Escherichia coli NCTC-10418 by microtiter method; format: functional; method in brief: as §1
Klebsiella pneumoniae = experiment: Antimicrobial activity against Klebsiella pneumoniae A by microtiter method; format: functional; method in brief: as §1
[5] = molecular target: Beta-lactamase (Staphylococcus aureus) (UniProt P00807); experiment: Inhibition of Staphylococcus aureus Russell beta-lactamase assessed as inhibition of nitrocefin hydrolysis up to 567 ug/ml pre-incubated for 5 mins by microtiter plate assay
Chain of Beta-lactamase (Staphylococcus aureus) (P00807 whole entry): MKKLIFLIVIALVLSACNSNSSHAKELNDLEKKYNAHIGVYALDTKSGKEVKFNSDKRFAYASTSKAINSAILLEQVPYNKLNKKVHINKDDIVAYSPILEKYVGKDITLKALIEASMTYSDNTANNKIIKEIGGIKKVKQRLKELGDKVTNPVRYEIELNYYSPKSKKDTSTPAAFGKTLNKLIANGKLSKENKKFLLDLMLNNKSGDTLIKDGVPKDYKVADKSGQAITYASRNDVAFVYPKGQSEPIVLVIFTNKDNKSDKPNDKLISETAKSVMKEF
Method in brief: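 Inhibitor was pre-incubated with the enzyme for 5 min at 37°, then hydrolysis of 200 µM nitrocefin was read on a microtiter plate reader. Inhibitor was tested at concentrations up to 567 µg/ml.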

Serratia marcescens = experiment: Antimicrobial activity against Serratia marcescens US32 by microtiter method; format: functional; method in brief: as §1
Bacillus subtilis = experiment: Antimicrobial activity against Bacillus subtilis ATCC 6633 by microtiter method; format: functional; method in brief: as §1
Pseudomonas aeruginosa = experiment: Antimicrobial activity against Pseudomonas aeruginosa 1771P by microtiter method; format: functional; method in brief: as §1
Beta-lactamase [6] = molecular target: Beta-lactamase (Pseudomonas aeruginosa (strain ATCC 15692 / PAO1 / 1C / PRS 101 / LMG12228), UniProt P24735); experiment: Inhibition of Pseudomonas aeruginosa A beta-lactamase assessed as inhibition of nitrocefin hydrolysis preincubated for 5 mins by microtiter plate assay
Chain of Beta-lactamase (Pseudomonas aeruginosa (strain ATCC 15692 / PAO1 / 1C / PRS 101 / LMG12228), UniProt P24735) (P24735 whole entry): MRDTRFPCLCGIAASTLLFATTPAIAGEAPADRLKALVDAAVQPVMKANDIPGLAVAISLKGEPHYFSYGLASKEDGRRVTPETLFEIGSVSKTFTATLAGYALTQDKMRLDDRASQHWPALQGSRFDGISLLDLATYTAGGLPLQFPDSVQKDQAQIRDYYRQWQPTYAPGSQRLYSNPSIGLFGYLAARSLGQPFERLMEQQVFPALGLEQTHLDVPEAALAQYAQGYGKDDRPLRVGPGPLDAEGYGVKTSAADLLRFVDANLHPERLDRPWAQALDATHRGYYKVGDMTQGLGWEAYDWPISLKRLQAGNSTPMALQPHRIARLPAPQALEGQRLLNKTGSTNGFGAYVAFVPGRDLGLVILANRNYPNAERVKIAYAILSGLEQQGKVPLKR

Beta-lactamase [7] = molecular target: T1, Beta-lactamase (Proteus mirabilis, UniProt P30897); experiment: Inhibition of Proteus mirabilis C889 beta-lactamase assessed as inhibition of nitrocefin hydrolysis preincubated for 5 mins by microtiter plate assay
T1 sequence (P30897 whole entry): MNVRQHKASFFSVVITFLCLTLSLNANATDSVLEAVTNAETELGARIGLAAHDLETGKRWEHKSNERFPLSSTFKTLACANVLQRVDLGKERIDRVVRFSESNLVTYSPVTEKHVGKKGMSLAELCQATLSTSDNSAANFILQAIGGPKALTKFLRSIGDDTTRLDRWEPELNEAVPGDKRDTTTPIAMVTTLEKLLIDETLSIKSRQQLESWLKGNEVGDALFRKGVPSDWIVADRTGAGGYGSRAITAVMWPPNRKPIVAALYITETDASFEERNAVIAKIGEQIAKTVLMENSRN

Staphylococcus aureus [8] = experiment: Antimicrobial activity against Staphylococcus aureus Oxford by microtiter method; format: functional; method in brief: as §1
[9] = test system: Staphylococcus epidermidis; experiment: Antimicrobial activity against Staphylococcus epidermidis NCTC 11047 by microtiter method; format: functional; method in brief: as §1
Proteus mirabilis = experiment: Antimicrobial activity against Proteus mirabilis C977 by microtiter method; format: functional; method in brief: as §1
[10] = test system: Staphylococcus saprophyticus; experiment: Antimicrobial activity against Staphylococcus saprophyticus Fl2 by microtiter method; format: functional; method in brief: as §1
Streptococcus pneumoniae = experiment: Antimicrobial activity against Streptococcus pneumoniae PU7 after overnight incubation by Todd Hewitt broth dilution method; format: functional
Method in brief: (§2)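 Broth microdilution MIC in Todd Hewitt broth. Inoculum was a 1/500 dilution of an overnight broth culture, and plates were incubated overnight at 37°.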

Enterobacter cloacae = experiment: Antimicrobial activity against Enterobacter cloacae N1 by microtiter method; format: functional; method in brief: as §1
Streptococcus pyogenes = experiment: Antimicrobial activity against Streptococcus pyogenes CN 10 after overnight incubation by Todd Hewitt broth dilution method; format: functional; method in brief: as §2
Beta-lactamase TEM = Beta-lactamase TEM (Escherichia coli, UniProt P62593); experiment: Inhibition of Escherichia coli JT4 beta-lactamase TEM1 assessed as inhibition of nitrocefin hydrolysis preincubated for 5 mins by microtiter plate assay
Chain of Beta-lactamase TEM (P62593 whole entry): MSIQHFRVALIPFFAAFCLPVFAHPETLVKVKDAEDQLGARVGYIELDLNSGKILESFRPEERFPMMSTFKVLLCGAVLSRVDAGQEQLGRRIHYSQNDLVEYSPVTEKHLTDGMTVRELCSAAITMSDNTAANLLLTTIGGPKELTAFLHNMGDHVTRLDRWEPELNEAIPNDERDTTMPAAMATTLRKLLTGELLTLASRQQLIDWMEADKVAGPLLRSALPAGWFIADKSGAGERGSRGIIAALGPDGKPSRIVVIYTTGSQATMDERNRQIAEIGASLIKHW
Method in brief: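 Inhibitor was pre-incubated with enzyme for 5 min at 37° before each determination. Enzyme classification follows Bush.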

Enterococcus faecalis = experiment: Antimicrobial activity against Streptococcus faecalis 1 by microtiter method; format: functional; method in brief: as §1
[11] = Inhibition of Escherichia coli K-12 beta-lactamase PSE-4 assessed as inhibition of nitrocefin hydrolysis preincubated for 5 mins by microtiter plate assay

What does the source list for `CC/C=C\C/C=C\C/C=C\CCCCCCCc1cccc(O)c1C(=O)O`?
MIC (Staphylococcus aureus [1]): 2 µg/mL (≈ 5.4 µM); MIC (Staphylococcus aureus [2]): 32 µg/mL (≈ 86.4 µM); IC50 (Beta-lactamase [3]): 44.5 µM; IC50 [4]: 79.7 µg/mL (≈ 215 µM); MIC (Escherichia coli): > 256 µg/mL; MIC (Klebsiella pneumoniae): > 256 µg/mL; Activity [5]: inactive; MIC (Serratia marcescens): > 256 µg/mL; MIC (Bacillus subtilis): 4 µg/mL (≈ 10.8 µM); MIC (Pseudomonas aeruginosa): > 256 µg/mL; IC50 (Beta-lactamase [6]): 109 µM; IC50 (Beta-lactamase [7]): 300 µM; MIC (Staphylococcus aureus [8]): 8 µg/mL (≈ 21.6 µM); MIC [9]: 2 µg/mL (≈ 5.4 µM); MIC (Proteus mirabilis): > 256 µg/mL; MIC [10]: 2 µg/mL (≈ 5.4 µM); MIC (Streptococcus pneumoniae): 2 µg/mL (≈ 5.4 µM); MIC (Enterobacter cloacae): > 256 µg/mL; MIC (Streptococcus pyogenes): 2 µg/mL (≈ 5.4 µM); IC50 (Beta-lactamase TEM): 13.5 µM; MIC (Enterococcus faecalis): 0.25 µg/mL (≈ 0.675 µM); IC50 [11]: 10.1 µg/mL (≈ 27.3 µM)

With `O=C(O)[C@H]1/C(=C/CO)O[C@@H]2CC(=O)N21` [CLAVULANIC ACID] as the compound, how does the IC50 [4] read?
Its IC50 is 0.35 µg/mL (≈ 1.76 µM).
